High-throughput results (PubChem)
ARFGAP1 inh = rat ARFGAP1 inhibition. Q62848. actives 0.26% (n = 360,000). inhibition, % at 16.5 µM. Arfgap1-stimulated ARF1 GTP hydrolysis, GDP FP detection;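 active means inhibition above a per-plate limit, mean inhibition of low control wells plus 3 SD, cut at about 25% in these data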;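 further: 0% = DMSO wells with enzyme and 100% = wells lacking Arfgap1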
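Material: truncated rat Arfgap1 GAP domain; Incubation: compound-enzyme preincubation 20 min, reaction 120 min, detection 60 min, 25 °C; Read-out: percent inhibition of Arfgap1-stimulated GTP hydrolysis; Technique: FP, GDP Alexa 633 tracer displaced from anti-GDP antibody, 620/688 nm; Controls: No-Arfgap1 wells (100%) versus DMSO full-reaction wells (0%); Replication: single well per compound.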
Efflux pump mplx = blocks antifungal efflux pumps in multiplex yeast assay | S. cerevisiae Candida pump triplex, Nile Red efflux | inhibition, % at 10 µM | AID 485275 | actives 0.44% (n = 330,000);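 active means plate passing quality check with inhibition over a set limit, or well fluorescence over plate mean plus 4 SD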;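 further: Nile Red retained in pooled yeast measured as flow cytometry median fluorescence; 0% = buffer negative control and 100% = Enniatin B positive control; higher means more Nile Red kept so more efflux inhibition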
ASAP1 GAP inh = ASAP1 ArfGAP inhibition. Q9ULH1. inhibition, % at 16.5 µM. ASAP1-stimulated ARF1 GTP hydrolysis, GDP FP detection. actives 0.19% (n = 360,000); in the data active means inhibition above about 25%;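 further: 0% = vehicle with enzyme and substrate and 100% = no enzyme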
Target sequence (Q9ULH1 325-724 limits assumed): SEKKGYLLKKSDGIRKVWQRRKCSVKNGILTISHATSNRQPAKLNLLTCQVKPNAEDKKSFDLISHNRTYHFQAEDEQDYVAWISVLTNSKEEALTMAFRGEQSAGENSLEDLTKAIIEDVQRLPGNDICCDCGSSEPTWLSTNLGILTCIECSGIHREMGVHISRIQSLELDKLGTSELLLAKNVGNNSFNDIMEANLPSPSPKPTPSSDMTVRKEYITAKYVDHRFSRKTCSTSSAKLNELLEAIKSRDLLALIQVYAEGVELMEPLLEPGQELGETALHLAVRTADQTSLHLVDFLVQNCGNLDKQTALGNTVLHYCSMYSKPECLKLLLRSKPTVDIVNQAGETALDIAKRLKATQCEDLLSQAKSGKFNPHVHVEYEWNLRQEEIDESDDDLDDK
FGF22 binding = shifts melting point of recombinant human FGF22 | Q9HCT0 | actives 1.5% (n = 340,000) | recombinant FGF22 thermal shift, SYPRO orange fluorescence; percent of sucrose octasulfate shift, DMSO zero | AID 651658 | activity (Tm shift, normalised), % at 9.99 µM;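 active means mean Tm shift, scaled 0 neutral to 100 positive control, at about 1.3% or above, every replicate too, limit read from the data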
Rtt109 HAT inh = C. albicans Rtt109 histone acetyltransferase inhibition | Q5AAJ8 | purified Rtt109/Vps75, ThioGlo CoA-SH fluorescence, 4 h | inhibition, % at 34.9 µM | actives 0.16% (n = 330,000) | AID 540336;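 active means inhibition of at least 50% in every replicate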
* hit, by the source's call; nt = no result shown. Compounds with a hit are over-represented: about 1.9% of the library has one in this group of screens.

SMILES	ARFGAP1 inh	Efflux pump mplx	ASAP1 GAP inh	FGF22 binding	Rtt109 HAT inh
CCCCCCCn1c(=N)n(CC(O)c2ccco2)c2ccccc21 (configuration not stated)	8	0	-9	44*	18
N#Cc1ccc(NC(=O)COC(=O)c2cccc(S(=O)(=O)N3CCCC3)c2)cc1	-1	nt	-3	43*	nt
CN1C(=O)c2cc(NC(=O)c3ccccc3Cl)ccc2OC[C@H]2O[C@H](CC(=O)NCC(F)(F)F)CC[C@H]21	nt	nt	nt	0	nt
Cc1ccccc1NC(=O)N(C)[C@H]1C[C@H]2c3[nH]c4c(-c5ccc6c(c5)OCO6)cccc4c3CCN2C(=O)[C@H]1[C@H](C)O	7	nt	-5	0	nt
O=C(Oc1ccccc1)c1ccc(NC(=O)c2ccco2)cc1	-4	0	-14	0	1
CC1=C(C(=O)Nc2ccccc2)C(c2ccccc2[N+](=O)[O-])NC(=O)N1 (configuration not stated)	-4	0	6	43*	36
CCN(C[C@H]1N[C@@](CC)(C(=O)OC)[C@H]2C(=O)N(C)C(=O)[C@@H]12)C(=O)C1CCCCC1	-15	0	-4	0	-8
CC(=O)c1sc(NC(=O)c2ccc(C)c(C)c2)nc1C	2	0	-17	44*	1
COc1ccc(Nc2nc3c(C)cccc3cc2C#N)cc1	-4	0	-14	43*	8
CC1S/C(=N/N=C2CCCCC2)NC1=O (configuration not stated)	-5	0	3	0	5
O=C(COC(=O)/C=C/c1ccccc1[N+](=O)[O-])Nc1ccc(S(=O)(=O)N2CCOCC2)cc1	6	0	-8	43*	-7
COc1ccccc1N1C(=O)C(Cl)=C(Nc2ccccc2O)C1=O	-4	nt	5	nt	75*
Cc1noc(C)c1NC(=O)Nc1ccc2c(c1)C(=O)N([C@@H](C)CO)C[C@@H](C)[C@H](CN(C)C(=O)NC(C)C)OCCCC[C@@H](C)O2	nt	nt	nt	0	nt
NC(=O)C1CCN(C(=O)c2ccc3c(=O)n(Cc4ccco4)c(SCC(=O)c4ccccc4)nc3c2)CC1	3	1	7	44*	0
CCNC(=O)[C@@H]1[C@@H](CO)[C@@H]2Cn3c(ccc(-c4ccccc4)c3=O)[C@H]1N2C(=O)c1ccccn1	nt	nt	nt	0	nt
CCOc1ccc(S(=O)(=O)N2CCCCC2)c(C)c1C	6	nt	7	43*	4
CC(C)CCN1CCN(Cc2cccs2)CC1CCO (configuration not stated)	2	0	-5	43*	7
O=C(Cc1ccc2c(c1)OCCO2)c1c(O)cc(O)cc1O	-5	0	5	0	nt
CSCCC(NS(=O)(=O)c1ccc2ccccc2c1)C(=O)O (configuration not stated)	0	0	10	nt	0
CC(=O)C1CCC2C3CCC4CC(OC(=O)CCC(=O)O)CCC4(C)C3C(=O)CC12C (configuration not stated)	11	nt	-21	44*	9
O=S(=O)(Nc1ccc(Cc2ccncc2)cc1)c1ccc(Cl)s1	7	0	-13	nt	-1
O=C(NCC(c1ccc(F)cc1)N1CCOCC1)c1cc(F)c(F)c(F)c1F (configuration not stated)	-8	0	10	43*	1
O=C(O)CN1C(=O)/C(=C\c2ccccc2OCc2ccc(Cl)cc2Cl)SC1=S	-28	0	-13	0	-2
COc1ccc2c3c([nH]c2c1)C1CC2C(CC(O)C(OC)C2C(=O)O)CN1CC3 (configuration not stated)	-4	0	1	0	0
CC(NC(=O)CSc1n[nH]c(=O)[nH]c1=O)C1CC2CCC1C2 (configuration not stated)	10	0	-3	0	-13
SMILES	ARFGAP1 inh	Efflux pump mplx	ASAP1 GAP inh	FGF22 binding	Rtt109 HAT inh
Nc1ncnc2c1ncn2[C@@H]1O[C@H](CNCc2ccc(-c3cc(C(F)(F)F)ccc3Cl)o2)[C@@H](O)[C@H]1O	-4	0	-11	0	-2
CC[C@@H](C)[C@H](NC(=O)OC(C)(C)C)c1nnc(S(=O)(=O)Cc2cc(C)ccc2C)o1	7	0	-4	nt	133*
O=C(CCC(=O)OCC(=O)c1ccc([N+](=O)[O-])cc1)Nc1ccccc1Cl	nt	0	nt	nt	75*
CCO[C@@H]1OC(C(=O)Nc2ccccc2)=C[C@H](C)[C@H]1CCCO	4	0	9	0	-3
CC(C)Oc1ccc(/C=N/NC(=O)c2nnn(-c3nonc3N)c2CN(C)c2ccccc2)cc1	1	0	2	0	0
CC1SC(=NC(=O)c2ccncc2)NC1=O (configuration not stated)	10	0	-13	44*	-3
COc1ccc(N2C(=O)CC(Sc3nnc(-c4ccccc4F)n3C)C2=O)cc1 (configuration not stated)	9	0	2	43*	-5
C[C@]12C(=O)N(c3ccc(Br)cc3)C(=O)N1[C@@H]1c3ccccc3OC[C@@H]1[C@H]2c1ccccc1	-2	0	1	0	2
